Laboratory results reported in ChEMBL document CHEMBL4602726, “Discovery of the First Vitamin K Analogue as a Potential Treatment of Pharmacoresistant Seizures” (J Med Chem, 2020).

Experiments:
[1] = Toxicity in CF1 mouse assessed as induction of abdominal constriction measured at time of treatment by writhing test; settings: in vivo
[2] = Oral bio availability in CD1 mouse at 20 mg/kg measured after 0.083 to 24 hrs by LC-MS/MS analysis; type: ADME, organism-based; settings: in vivo
Summary of the method: (§1)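 Male CD-1 mice, 3 per route. Oral and ip at 20 mg/kg by gavage needle; iv at 5 mg/kg by tail vein. Vehicles were 20% DMA:40% PEG300:40% H2O for oral/iv and 5% DMSO:95% Neobee for ip. Blood sampled 0.083–24 h, plasma protein-precipitated with acetonitrile plus internal standard, LC-MS/MS (MRM). Non-compartmental analysis, linear trapezoidal AUC.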

Cytochrome P450 2B6 = biological target: T1, Cytochrome P450 2B6 (Homo sapiens, UniProt P20813); assay: Inhibition of CYP2B6 in human liver microsomes using isoform-specific probe substrates incubated for 15 to 30 mins by LC-MS/MS analysis; type: ADME
T1 sequence (P20813 whole entry): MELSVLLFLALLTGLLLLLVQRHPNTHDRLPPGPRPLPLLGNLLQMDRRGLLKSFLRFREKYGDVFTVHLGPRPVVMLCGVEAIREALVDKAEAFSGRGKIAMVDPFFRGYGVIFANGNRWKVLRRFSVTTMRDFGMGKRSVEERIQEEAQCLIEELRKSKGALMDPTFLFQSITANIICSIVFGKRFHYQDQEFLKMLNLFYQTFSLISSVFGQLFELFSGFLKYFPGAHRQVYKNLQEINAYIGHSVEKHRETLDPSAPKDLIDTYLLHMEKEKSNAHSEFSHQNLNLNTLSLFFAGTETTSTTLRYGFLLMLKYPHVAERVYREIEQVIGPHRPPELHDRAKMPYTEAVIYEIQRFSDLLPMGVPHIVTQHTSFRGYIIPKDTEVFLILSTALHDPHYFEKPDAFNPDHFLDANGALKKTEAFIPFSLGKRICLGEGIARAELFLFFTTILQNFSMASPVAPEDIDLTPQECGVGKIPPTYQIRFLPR
Summary of the method: (§2)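 Pooled mixed-gender human liver microsomes 0.2 mg/mL in 100 mM potassium phosphate with 2 mM NADPH. Isoform-specific probe substrates near Km. Organic solvent ≤1% final. Incubated 37°C for 15–30 min, quenched with acetonitrile plus internal standard. Probe metabolites measured by LC-MS/MS; percent inhibition versus vehicle, IC50 by variable-slope sigmoid fit.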

[3] = AUClast in CD1 mouse at 5 mg/kg, iv measured after 0.083 to 24 hrs by LC-MS/MS analysis; type: ADME, organism-based; design: dose 5 mg/kg, time upper 24 hr, time lower 0.083 hr, route intravenous; settings: in vivo; summary of the method: as §1
[4] = Toxicity in CF1 mouse assessed as induction of abdominal constriction measured during 1 hr observation period by writhing test; settings: in vivo
[5] = Cmax in CD1 mouse at 5 mg/kg, iv measured after 0.083 to 24 hrs by LC-MS/MS analysis; type: ADME, organism-based; design: dose 5 mg/kg, route intravenous; settings: in vivo; summary of the method: as §1
Mus musculus = assay: Anti-seizure activity in CF1 mouse assessed as attenuation of psychomotor seizures at stimulus intensities of 44 mA at 400 mg/kg, ip measured at 0.25 to 4 hrs by 6 Hz limbic seizure test relative to control; type: functional
Summary of the method: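 Male CF-1 mice, n=8 per dose. 6 Hz, 3 s corneal stimulation at 32 or 44 mA. Compound given ip in miglyol840/DMSO (95%/5%). Time of peak effect found by testing at 0.25–4 h; dose-response run at that time. Protected if no stun, jaw/forelimb clonus, vibrissae twitching or Straub tail for ≥1 s. ED50 by Probit analysis.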

Danio rerio = organism: Danio rerio; assay: Increase in ATP concentration in zebrafish at 1 uM incubated for 24 hrs by fluorometric ATP assay relative to control; type: functional
Summary of the method: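 7 dpf zebrafish larvae, one per well, kept at 28.5°C for 24 h with compound in E3 buffer (DMSO stock). DMSO vehicle in control wells. Twelve fish per condition pooled, flash-frozen, homogenized in ATP buffer and centrifuged. ATP in the supernatant read by fluorescence at ex 535/em 587 nm, normalized to total protein (BCA), and expressed as nmole/mg relative to DMSO control. n = 7–13.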

[6] = Drug level in CD1 mouse brain at 400 mg/kg, ip after 4 hrs by LC-MS/MS analysis; type: ADME, organism-based; settings: read-out: Drug uptake
Summary of the method: (§3)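 Male mice fasted overnight and given ip dose in 95% Miglyol 840/5% DMSO. Plasma precipitated 3:1 with acetonitrile plus internal standard. Brain homogenized 3:1 in PBS, then acetonitrile extraction. LC-MS/MS in MRM mode, standard curve 1 ng/mL–10 μg/mL. Ratio = mean tissue (ng/g) over mean plasma (ng/mL) concentration.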

[7] = biological target: Voltage-gated inwardly rectifying potassium channel KCNH2 (Homo sapiens, UniProt Q12809); assay: Inhibition of human ERG
[8] = Toxicity in mouse HT22 cells assessed as inhibition of cell viability at 50 uM incubated for 48 hrs by Cell-titer-Blue dye based fluorescence spectrophotometry relative to control; design: species or system HT-22; settings: read-out: Activity
Summary of the method: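 HT-22 cells in DMEM high glucose with 10% FBS, 2000 per well. Serially diluted compound added after 12 h, incubated 48 h. […] Background subtracted, normalized to control wells.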

[9] = Drug level in CD1 mouse plasma at 400 mg/kg, ip after 0.5 hrs by LC-MS/MS analysis; type: ADME, organism-based; summary of the method: as §3
[10] = Toxicity in CF1 mouse assessed as induction of lethality measured after electric stimulation after 24 hrs at >500 mg/kg; type: organism-based; settings: in vivo
[11] = Ratio of drug level in brain to plasma in CD1 mouse at 400 mg/kg, ip after 1 hr by LC-MS/MS analysis; type: ADME, organism-based; settings: brain and plasma, read-out: BPR; summary of the method: as §3
Cytochrome P450 2C19 = Cytochrome P450 2C19 (Homo sapiens, UniProt P33261); assay: Inhibition of CYP2C19 in human liver microsomes using isoform-specific probe substrates incubated for 15 to 30 mins by LC-MS/MS analysis; type: ADME; summary of the method: as §2
Cytochrome P450 2C8 = biological target: T2, Cytochrome P450 2C8 (Homo sapiens, UniProt P10632); assay: Inhibition of CYP2C8 in human liver microsomes using isoform-specific probe substrates incubated for 15 to 30 mins by LC-MS/MS analysis; type: ADME; summary of the method: as §2
T2 sequence (P10632 whole entry): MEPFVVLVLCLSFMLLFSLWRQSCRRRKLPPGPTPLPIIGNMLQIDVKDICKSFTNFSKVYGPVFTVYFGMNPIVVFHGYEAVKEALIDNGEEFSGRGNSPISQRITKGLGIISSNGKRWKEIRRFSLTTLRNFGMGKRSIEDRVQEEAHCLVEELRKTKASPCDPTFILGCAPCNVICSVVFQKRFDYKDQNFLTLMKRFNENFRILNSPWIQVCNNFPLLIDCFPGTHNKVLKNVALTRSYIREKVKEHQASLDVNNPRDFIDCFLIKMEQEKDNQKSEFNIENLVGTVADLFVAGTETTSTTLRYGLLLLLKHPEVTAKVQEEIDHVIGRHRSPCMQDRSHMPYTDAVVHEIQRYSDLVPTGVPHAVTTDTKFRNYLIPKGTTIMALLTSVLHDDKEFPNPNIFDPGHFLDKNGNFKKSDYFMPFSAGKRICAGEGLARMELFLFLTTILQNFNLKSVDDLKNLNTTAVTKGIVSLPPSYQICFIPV

Cytochrome P450 2C9 = Cytochrome P450 2C9 (Homo sapiens, UniProt P11712); assay: Inhibition of CYP2C9 in human liver microsomes using isoform-specific probe substrates incubated for 15 to 30 mins by LC-MS/MS analysis; type: ADME; summary of the method: as §2
Cytochrome P450 2C9, sequence (P11712 whole entry, canonical isoform): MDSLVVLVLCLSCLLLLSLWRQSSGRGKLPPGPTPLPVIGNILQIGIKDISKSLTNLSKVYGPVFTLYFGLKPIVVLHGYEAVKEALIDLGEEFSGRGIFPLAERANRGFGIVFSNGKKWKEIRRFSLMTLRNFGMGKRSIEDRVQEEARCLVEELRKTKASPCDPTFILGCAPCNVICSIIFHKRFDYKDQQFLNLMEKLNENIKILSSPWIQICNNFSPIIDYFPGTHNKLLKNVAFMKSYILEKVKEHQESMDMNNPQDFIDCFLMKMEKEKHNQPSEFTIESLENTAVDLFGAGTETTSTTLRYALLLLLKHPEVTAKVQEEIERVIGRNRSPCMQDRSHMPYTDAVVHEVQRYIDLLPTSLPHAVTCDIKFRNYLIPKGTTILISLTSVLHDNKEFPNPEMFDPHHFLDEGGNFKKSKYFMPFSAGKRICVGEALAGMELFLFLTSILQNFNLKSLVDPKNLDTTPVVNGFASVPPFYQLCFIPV

Cytochrome P450 2C19, sequence (P33261 whole entry, canonical isoform): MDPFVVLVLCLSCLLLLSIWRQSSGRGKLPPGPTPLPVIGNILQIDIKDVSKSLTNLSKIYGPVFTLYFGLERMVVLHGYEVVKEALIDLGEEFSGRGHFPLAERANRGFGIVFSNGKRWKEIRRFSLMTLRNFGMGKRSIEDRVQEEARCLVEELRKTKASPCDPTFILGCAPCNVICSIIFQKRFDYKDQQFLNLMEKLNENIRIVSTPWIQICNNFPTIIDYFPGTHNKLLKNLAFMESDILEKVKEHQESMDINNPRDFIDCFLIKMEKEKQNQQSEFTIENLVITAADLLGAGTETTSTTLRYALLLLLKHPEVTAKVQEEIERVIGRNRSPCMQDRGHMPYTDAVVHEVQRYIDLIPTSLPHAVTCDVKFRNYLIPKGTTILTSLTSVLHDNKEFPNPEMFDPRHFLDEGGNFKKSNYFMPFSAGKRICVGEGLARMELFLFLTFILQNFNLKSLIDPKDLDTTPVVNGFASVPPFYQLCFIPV
Voltage-gated inwardly rectifying potassium channel KCNH2, sequence (Q12809 whole entry): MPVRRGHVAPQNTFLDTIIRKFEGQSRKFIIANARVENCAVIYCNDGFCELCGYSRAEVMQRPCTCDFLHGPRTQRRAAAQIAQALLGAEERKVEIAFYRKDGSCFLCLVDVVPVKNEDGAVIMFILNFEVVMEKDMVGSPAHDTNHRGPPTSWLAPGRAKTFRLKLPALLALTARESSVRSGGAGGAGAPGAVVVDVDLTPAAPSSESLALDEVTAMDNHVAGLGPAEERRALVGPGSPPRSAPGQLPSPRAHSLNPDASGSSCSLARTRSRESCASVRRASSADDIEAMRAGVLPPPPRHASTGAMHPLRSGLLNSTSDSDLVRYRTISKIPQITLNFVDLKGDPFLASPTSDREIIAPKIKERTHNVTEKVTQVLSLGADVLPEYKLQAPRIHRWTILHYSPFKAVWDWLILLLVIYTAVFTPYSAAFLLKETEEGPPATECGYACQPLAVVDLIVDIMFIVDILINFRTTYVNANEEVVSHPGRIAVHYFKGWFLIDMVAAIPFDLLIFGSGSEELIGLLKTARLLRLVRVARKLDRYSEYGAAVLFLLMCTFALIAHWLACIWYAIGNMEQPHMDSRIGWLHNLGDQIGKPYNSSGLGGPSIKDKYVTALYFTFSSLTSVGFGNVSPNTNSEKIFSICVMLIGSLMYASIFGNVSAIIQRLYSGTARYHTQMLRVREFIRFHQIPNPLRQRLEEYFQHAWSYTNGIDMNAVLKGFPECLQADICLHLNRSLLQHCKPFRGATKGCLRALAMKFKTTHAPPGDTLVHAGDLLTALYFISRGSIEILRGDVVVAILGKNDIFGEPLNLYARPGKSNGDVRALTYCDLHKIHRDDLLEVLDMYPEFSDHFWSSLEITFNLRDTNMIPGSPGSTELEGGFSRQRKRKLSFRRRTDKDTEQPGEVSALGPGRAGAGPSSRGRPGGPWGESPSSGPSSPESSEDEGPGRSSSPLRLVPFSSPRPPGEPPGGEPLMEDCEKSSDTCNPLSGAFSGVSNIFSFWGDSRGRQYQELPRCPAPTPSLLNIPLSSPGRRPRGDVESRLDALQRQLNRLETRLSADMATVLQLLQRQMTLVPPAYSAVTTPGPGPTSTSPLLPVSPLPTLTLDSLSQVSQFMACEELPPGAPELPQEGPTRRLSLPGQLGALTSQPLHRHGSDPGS

Compound: CC(C)CCNC1=CC(=O)c2ccccc2C1=O
- Activity [1]: Toxic
- F [2]: 35.9%
- IC50 (Cytochrome P450 2B6): 39.3 µM
- AUC(0-t) [3]: 636 ng·h/mL
- Activity [4]: Toxic
- Cmax [5]: 1910 ng/mL
- Activity (Mus musculus): 100%
- Activity (Danio rerio): 19%
- concentration at 4 h [6]: 3760 ng/g
- IC50 [7]: > 30 µM
- inhibition at 48 h, 50 µM [8]: 17.8%
- concentration at 0.5 h [9]: 1260 ng/mL
- Activity [10]: Toxic
- Kp at 1 h [11]: 2.33
- IC50 (Cytochrome P450 2C19): 16.4 µM
- IC50 (Cytochrome P450 2C8): 54.1 µM
- IC50 (Cytochrome P450 2C9): 29.3 µM
